According to the EternaBench riboswitch data:

System: MS2 coat protein
Assay: apparent Kd, MS2 coat protein; higher = weaker binding; RNA-MaP array
Procedure, shortened: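 In Tris-HCl pH 7.5 buffer with KCl, MgCl2, BSA, DTT, tRNA and Tween20, with or without input ligand, fluorescently labeled MS2 coat protein at 1.5 nM to 3 μM was incubated at room temperature with designed RNAs. The RNAs had been transcribed on an Illumina sequencing chip from sequenced DNA templates, and incubation ran 0.8–1.5 h at the lowest to 10–20 min at the highest concentrations. Apparent Kd is the median of binding-curve fits for individual clusters. Designs measured on fewer than 10 clusters were excluded.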

[1] = designed as: ON switch for flavin mononucleotide, no ligand
[2] = ligand present: flavin mononucleotide, designed as: ON switch for flavin mononucleotide
[3] = designed as: OFF switch for flavin mononucleotide, no ligand
[4] = ligand present: flavin mononucleotide, designed as: OFF switch for flavin mononucleotide
[5] = designed as: OFF switch for theophylline, no ligand
[6] = ligand present: theophylline, designed as: OFF switch for theophylline
[7] = designed as: OFF switch for tryptophan, no ligand
[8] = ligand present: tryptophan, designed as: OFF switch for tryptophan

Sequence | apparent Kd [1] | apparent Kd [2] | apparent Kd [3] | apparent Kd [4] | further results
AGAUCUAACGCAGGAUAUAGUGCGGGAAAACCUAAACAUGAGGAUCACCCAUGUCUGCUACAAAGCUAGAAGGGCGUUCGGGAA | 46.4 nM | 23.8 nM |  |  | 
AUGUUAAGACAGGAUAUCCAAGCUCUAGCGUCAGGAGAAGGGUCAACAUGAGGAUCACCCAUGUGUAGUCUUCG |  |  | 7.48 nM | 15.2 nM | 
ACAUACUUGGGAGGAUAUAUGUUCGUACGCUCGAUAGAAGGCCCAGAAGUAUAAGACAUGAGGAUCACCCAUGUGGCAAGCGUU | 11.4 nM | 8.78 nM |  |  | 
ACAUGAGGAUCACCCAUGUGUCUCCUUUCCAUUACGAUCUUUAGAAGGGUCCGCAAACACUCUGGACAGGAUAUAAAGUAUGGC |  |  | 13.4 nM | 12.2 nM | 
AGACGGUUACAGGAUAUGACUACUGCUAGAGCAUCAGAAGGGUAUACAUGAGGAUCACCCAUGUCUUCACGGCG |  |  | 10.1 nM | 9.62 nM | 
AAACAUGAGGAUCACCCAUGUAGAAUAAUCAGACGUUUGAACAGAAGGUGAAAACAAAUAAAACUCAAGGAUAUGUAACUAAAA | 65.6 nM | 52.5 nM |  |  | 
UAAUCAGUGAUAGGAUAUCGUAGCUCAGAUAGGCGAGAAGGAUCUGACUCCACAUGAGGAUCACCCAUGUUGUACAUACAGGAC | 19.5 nM | 17.1 nM |  |  | 
GUUACAUGAGGAUCACCCAUGUGGGCUGUAUGUAGCGCACCUGAGGAUAUGGCCCGGAGGUAGGACCAGAAGGCAGCGAAGAGC |  |  | 65.4 nM | 55.3 nM | 
CAUUAUCGCGUUAGGAUAUGAACAAGAAAUCGGCUACAGAAGGAACAUGAGGAUCACCCAUGUAUGAUCAAGAC |  |  | 13.1 nM | 10.7 nM | 
UGGAAGAUUGAAGGAUAUCCGGUCAAUUAAUAUGGAGAAGGUCAAUAUAUGGACAUGAGGAUCACCCAUGUAGAGUCAACUCGA | 38.5 nM | 26.8 nM |  |  | 
CCUUUUAUUAAUGAUACCAGCGUAUUAAGCAUCACCUUGGACAUGAGGAUCACCCAUGUACGCCCUUGGCAGCAUACCACUGGGU |  |  |  |  | apparent Kd [5]: 42.5 nM; apparent Kd [6]: 53.4 nM
CCGCACAUGAGGAUCACCCAUGUUCCCAGUCAACUAGGAGCCAAGGAUAUCGUUCGCGAGUGCACCGAGAAGGUGGCCCAUGAA | 193 nM | 72.6 nM |  |  | 
UCUCGGUAAGGAUAUAAAGCGACUCACAUGAGGAUCACCCAUGUUGUCGUCGUGGGCACAUUAGAAGGUACCAUUC |  |  | 7.06 nM | 6.3 nM | 
CAAUCUACCACCGGCCUACUGUACACUCGCCGAGGACCGGUACGGCCGCCACUCGACGUUCGACAUGAGGAUCACCCAUGUGGGU |  |  |  |  | apparent Kd [7]: 168 nM; apparent Kd [8]: 334 nM
CCACAGUAUAAAGGAUAUGCGGCCACGGCAACAGCAGAAGGUUAUGCCACUGUACAUGAGGAUCACCCAUGUCCAACUUUCCCU | 23.8 nM | 11.9 nM |  |  | 
GAGGCACGGUCGGCCGCCACUACAGCAGUGGUCCGCCAAGCGAGGUACAUGAGGAUCACCCAUGUUAGGACCGGGACCUGUUUUU |  |  |  |  | apparent Kd [7]: 24.6 nM; apparent Kd [8]: 73.7 nM
ACGUGGGUAACCAAGGAUAUAUUUACACCCACAUGAGGAUCACCCAUGUUCUUGCAGGCAUAUAAAUAGAAGGUGGAAACGCAGUG | 379 nM | 129 nM |  |  | 
UAAGACGCAGGAUAUACAUGAGGAUCACCCAUGUGCAUACAAGUCAAGAGGUACAUAAGUAGAAGGGCGUGGAU |  |  | 9.42 nM | 14.7 nM | 
GCUGCACAUGAGGAUCACCCAUGUACCCUACUGAGAGGAUAUGUGAUCCGUUAGCAAUCCACAGAAGGCUCGGUUC | 51.2 nM | 10.5 nM |  |  | 
GUUGGAUUUGUGAGGAUAUGGCCGUGACAUUUGGACCAGAAGGCACAUGAGGAUCACCCAUGUAUUGAAGAACG |  |  | 23.3 nM | 53.4 nM | 
CCAGAAGCAGGAUAUACAUGAGGAUCACCCAUGUUAAACAAUAUGACGAGCAUAGUCAGUAGAAGGGCAACUCA |  |  | 18.8 nM | 16.1 nM | 
ACUAAACCACAGAAGGAACUGAGUGCGCAAAAGUAAGGAUAUGUAAACAAUAACAUGAGGAUCACCCAUGUGACAGUAAGUUUA | 8.31 nM | 7.2 nM |  |  | 
CUGUAGACAGGAUAUGUUGUGCCGUACAUGAGGAUCACCCAUGUGAGAUCUCGCUACCAUACAGAAGGGUCUAAAC |  |  | 43.2 nM | 57.4 nM | 
AUGUGCAAUACGGAUACCAGCCCGUGUAGAUACAUGAGGAUCACCCAUGUCAAUGUAAAUGGCCCUUGGCAGCCGUUUGGGAGGC |  |  |  |  | apparent Kd (designed as: ON switch for theophylline, no ligand): 15.7 nM; apparent Kd (ligand present: theophylline, designed as: ON switch for theophylline): 11.8 nM
CGUAUGGGUGUCAGGAUAUGCGGGACGCUGUUACUGCAGAAGGGACAUGAGGAUCACCCAUGUAGUUCCAGACC |  |  | 18.4 nM | 33.3 nM | 
AGGCCAUCCAAGAAGGCUUACAACAUGAGGAUCACCCAUGUCACGGAGAUGUAUAACAUCUACUAAGAGGAUAUUGGGAGAGCU | 241 nM | 37.4 nM |  |  | 
AGACCGGCUCAGGAUAUGUACAGGACAUACUCAACAGAAGGGAGUACAUGAGGAUCACCCAUGUCUGGGUAGAU |  |  | 488 nM | 371 nM | 

Sequence | apparent Kd [1] | apparent Kd [2] | apparent Kd [3] | apparent Kd [4] | further results
UCGGUACAUGAGGAUCACCCAUGUCGUCACAGAGCAGGAUAUUCAGGCUUCAGAGGUCGCGAAGAAGGGCUGGUGC | 11.9 nM | 9.02 nM |  |  | 
CCGAGCACAGGAUAUACAUGAGGAUCACCCAUGUAUACGAAUACGACACAUCCUGCGUGUAGAAGGGUGGCAAA |  |  | 6.47 nM | 6.22 nM | 
GCGGACGAUGAGAAGGUAGUAAGGUAGGACAUGAGGAUCACCCAUGUAUGAACUAUCCCAACAACUAAGGAUAUCAGCAACCCU |  |  | 7.34 nM | 5.77 nM | 
AUACAAGCAAUGGAGGAUAUCGCAGAAAUCACAUGAGGAUCACCCAUGUCUUACCGUAUGUCGAGCGAGAAGGCCACGGUGCGAGU | 35.5 nM | 17.3 nM |  |  | 
CGCAGGGCCCAGAAGGGCAUAAUGUUAGACUACAUGAGGAUCACCCAUGUGCCACGAGAGGUUGUGCAGGAUAUGGAUCUAUUG | 56.7 nM | 23.9 nM |  |  | 
GAGUACAGGGAGAAGGUGUAUUAAUACGCACGGCUGGUCACAUGAGGAUCACCCAUGUCGCAUAACAAGGAUAUCCGACUAAUC |  |  | 139 nM | 213 nM | 
GCAUUCGGAUUAGGAUAUCUACAUCAUUCGUUUGGGAUAGAGCUACAUGAGGAUCACCCAUGUGUAGAGAAGGAAUAUGAACAC | 79 nM | 83.9 nM |  |  | 
AAACAGGAAGGAUAUACAUGAGGAUCACCCAUGUCAAAUAAAACAAAUAAGCAAGAAUGUAGAAGGACCAAAAU |  |  | 17.2 nM | 12.8 nM | 
CCUAGACAUGAGGAUCACCCAUGUUAUUGUCUUCAAGGAUAUCGAUGUCUCUCAUAGGCACGAGAAGGUGACUCCU | 85.2 nM | 67.1 nM |  |  | 
UGUCCCACGCAAGUACAUGAGGAUCACCCAUGUCUGAACCAGAGAAGGAGAGUUAUACUGGAAAUCUAGGAUAUCUGACAGACU |  |  | 43.3 nM | 50.5 nM | 
CUAAAACAUGAGGAUCACCCAUGUGUUUAGCGCAGAGGAUAUUGGGAUUGGUUGCUCGCUCAAGAAGGCUGAUUGG | 8.55 nM | 7.02 nM |  |  | 
UACAUGAGGAUCACCCAUGUGGUCAGGUUAUCCCGGACGGGAAGAAGGAUAAGAGAGUAACAUUUAUAGGAUAUUCGCCUCAUU | 57.8 nM | 48.9 nM |  |  | 
GACGUCGCCUUAGGAUAUGCCCAUUACAUGAGGAUCACCCAUGUUUCUUAAAGAGGAUCCGCAUGGCAGAAGGAAGGUCUCCAC |  |  | 25.4 nM | 59.4 nM | 
UAGGUUCUAGUUUCUGCACAUGAGGAUCACCCAUGUUUAGUAAAGGAUAUCACGGUAAGUCGACGUGAGAAGGUUACGUUAGGG |  |  | 33.6 nM | 37 nM | 
UAGUACAUGAGGAUCACCCAUGUCGGAGGUCGAGGACCGGUACGGCCGCCACUCGGUCAUGCCCUACGAUACGACAGGAAUCUGU |  |  |  |  | apparent Kd (designed as: ON switch for tryptophan, no ligand): 22.2 nM; apparent Kd (ligand present: tryptophan, designed as: ON switch for tryptophan): 16.8 nM
UGGUUAACAUGACAUGAGGAUCACCCAUGUCUUGGAAUUACAAGAAGGAAGGACACAGGUAGACCUUAGGAUAUUGUGACUUGA | 24.6 nM | 11.6 nM |  |  | 
AUCUUAGGUGAGAAGGUGGACACAUGAGGAUCACCCAUGUUGAUGGUCUUGUAGCGUUUGCAAGCCAAGGAUAUCAUCUACGGC | 27.4 nM | 19.8 nM |  |  | 
CCACCCGACAUGAGGAUCACCCAUGUAGAUGAUCCUGUACCAUAGGAUAUAGGCGUAAGAGAGAUCUAGAAGGAUGUACAACCC |  |  | 108 nM | 73.5 nM | 
AUGCACAUCUAGGAUACCAGCACCCUUAUGUCACUAGUUAACAUGAGGAUCACCCAUGUUUGCCCUUGGCAGCCUCAUUGACCAU |  |  |  |  | apparent Kd [5]: 68.5 nM; apparent Kd [6]: 172 nM
ACGGUAGGCUAGAAGGCCCGGACUCGCCCAGAGGGAGGAUAUAGCAUUGGCGUACUACAUGGCACAUGAGGAUCACCCAUGUAA |  |  | 35.4 nM | 30.6 nM | 
AGGCCACAUGAGGAUCACCCAUGUAAGGAUAUUGGAGCAUGGAAACGCUGUGCGCAUGCAAGAAGGUACACGGA |  |  | 24.7 nM | 20.5 nM | 
GUCAUUCUCAACAUGAGGAUCACCCAUGUCGGUUAUCUGGGCUAGGAUAUCACGAUGCCACUGCGUGAGAAGGAGCGUUCGAUA |  |  | 67.3 nM | 27.5 nM | 
GACCUCCUGCGAGCACAUGAGGAUCACCCAUGUAAGGACCUGAGAAGGCACCGUUAAGAUUGGAGUGAGGAUAUCAGGAUAUAG |  |  | 23.5 nM | 19.7 nM | 
CGCGACUUCAGAGGAUAUGUGCGUGUCACAUGAGGAUCACCCAUGUAAGGUUACCUACGACCGGGACAGAAGGCUGACCCAAAA | 61 nM | 19.6 nM |  |  | 
UAGGUGCUAGGAGGAUAUUGUGAAUUUAAUUUUCAAGAAGGCCUGAACAGACUGCACAUGAGGAUCACCCAUGUAUCCAACGUC |  |  | 17.2 nM | 11.7 nM | 
UGAGCAUCCCAGAAGGAUAUAUGGUCGUAAACAUGAGGAUCACCCAUGUUCCAUUUAGGACUCAAAUAGAAGGUCUCGGGCCAGAC | 13.6 nM | 11.7 nM |  |  | 
GCUGGACAUGAGGAUCACCCAUGUGAGGAUAUGAGAAGUAUCAUGCACCCGAUCCAUCUCAGAAGGCACAGGUG |  |  | 71.5 nM | 258 nM | 
